In ChEMBL document CHEMBL1148427, “Diastereoselective synthesis and configuration-dependent activity of (3-substituted-cycloalkyl)glycine pyrrolidides and thiazolidides as dipeptidyl peptidase IV inhibitors” (Bioorg Med Chem Lett, 2004):

Assays:
[1] = Inhibitory activity against human aminopeptidase P
[2] = biological target: Dipeptidyl peptidase 4 (Homo sapiens, UniProt P27487); experiment: Inhibitory activity against human recombinant Dipeptidylpeptidase IV
In short: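 Human recombinant enzyme run in a fluorometric assay with Gly-Pro-AMC as substrate. Cleavage releases fluorescent 7-amino-4-methylcoumarin, which is read to give IC50 values.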

[3] = biological target: Dipeptidyl peptidase 2 (Homo sapiens, UniProt Q9UHL4); experiment: Inhibitory activity against human quiescent cell proline dipeptidase
[4] = biological target: T1, Prolyl endopeptidase (Homo sapiens, UniProt P48147); experiment: Inhibitory activity against human prolylendopeptidase
T1 sequence (P48147 whole entry): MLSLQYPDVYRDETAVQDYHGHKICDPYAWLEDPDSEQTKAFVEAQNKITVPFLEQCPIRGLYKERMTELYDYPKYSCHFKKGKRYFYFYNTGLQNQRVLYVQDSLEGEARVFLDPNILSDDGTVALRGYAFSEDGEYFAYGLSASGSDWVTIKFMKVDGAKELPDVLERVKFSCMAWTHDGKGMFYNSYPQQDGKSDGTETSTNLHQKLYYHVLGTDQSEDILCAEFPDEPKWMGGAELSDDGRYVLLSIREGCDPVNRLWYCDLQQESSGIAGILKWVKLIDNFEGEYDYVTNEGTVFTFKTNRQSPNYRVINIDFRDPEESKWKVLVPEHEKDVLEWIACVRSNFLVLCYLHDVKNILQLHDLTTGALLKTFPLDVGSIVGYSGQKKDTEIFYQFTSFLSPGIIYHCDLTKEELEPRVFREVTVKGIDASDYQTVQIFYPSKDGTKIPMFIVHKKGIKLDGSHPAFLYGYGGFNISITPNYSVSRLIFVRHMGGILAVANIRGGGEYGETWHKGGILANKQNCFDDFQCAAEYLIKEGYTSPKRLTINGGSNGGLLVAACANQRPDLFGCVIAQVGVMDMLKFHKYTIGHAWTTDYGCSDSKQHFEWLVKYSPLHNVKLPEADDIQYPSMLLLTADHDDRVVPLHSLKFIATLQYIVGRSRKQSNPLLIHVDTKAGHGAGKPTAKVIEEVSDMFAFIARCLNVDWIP

Chain of Dipeptidyl peptidase 4 (P27487 whole entry): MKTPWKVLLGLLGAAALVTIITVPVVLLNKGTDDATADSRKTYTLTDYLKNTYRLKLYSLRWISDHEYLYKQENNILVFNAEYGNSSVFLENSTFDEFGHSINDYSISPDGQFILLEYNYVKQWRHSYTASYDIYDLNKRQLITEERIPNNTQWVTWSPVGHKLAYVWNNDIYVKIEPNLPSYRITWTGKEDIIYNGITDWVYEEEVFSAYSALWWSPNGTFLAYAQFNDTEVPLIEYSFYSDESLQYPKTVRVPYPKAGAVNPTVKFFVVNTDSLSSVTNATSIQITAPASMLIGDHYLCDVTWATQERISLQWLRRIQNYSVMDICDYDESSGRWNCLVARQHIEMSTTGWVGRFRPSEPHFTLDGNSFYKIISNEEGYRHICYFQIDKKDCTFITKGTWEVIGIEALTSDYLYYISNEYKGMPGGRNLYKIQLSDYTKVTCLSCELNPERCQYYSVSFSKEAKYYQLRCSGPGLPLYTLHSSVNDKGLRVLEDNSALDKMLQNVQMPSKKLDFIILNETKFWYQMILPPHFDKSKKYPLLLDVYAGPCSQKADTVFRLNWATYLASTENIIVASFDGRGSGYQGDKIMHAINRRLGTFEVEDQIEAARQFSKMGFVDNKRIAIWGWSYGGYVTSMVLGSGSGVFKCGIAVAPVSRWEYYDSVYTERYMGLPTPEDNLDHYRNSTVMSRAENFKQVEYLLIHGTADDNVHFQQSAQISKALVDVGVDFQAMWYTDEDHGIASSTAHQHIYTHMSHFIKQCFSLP

Row | SMILES | IC50 [1] | IC50 [2] | IC50 [3] | IC50 [4]
1 | N[C@H](C(=O)N1CCCC1)[C@H]1CC[C@@H](OC(=O)Nc2ccc(I)cc2)C1 | > 100000 nM | 660 nM | 160 nM | 
2 | N[C@H](C(=O)N1CCCC1)[C@H]1CC[C@@H](NC(=O)c2cccc3ccccc23)C1 | > 100000 nM | 230 nM | 990 nM | 
3 | COC(=O)[C@@H](NC(=O)OC(C)(C)C)[C@H]1CC[C@@H](O)C1 | > 100000 nM |  |  | 
4 | N[C@H](C(=O)N1CCCC1)[C@@H]1CC[C@@H](NS(=O)(=O)c2ccc(C(=O)O)cc2)C1 | > 100000 nM | 110 nM | 5000 nM | 
5 | COC1=N[C@H](C(C)C)C(OC)=N[C@H]1[C@H]1CC[C@H](O)C1 | > 100000 nM |  |  | 
6 | N[C@H](C(=O)N1CCCC1)[C@H]1CCC[C@H](OC(=O)Nc2ccc(I)cc2)C1 | > 100000 nM | 330 nM | 110 nM | > 100000 nM
7 | COC1=N[C@H](C(C)C)C(OC)=NC1 | > 100000 nM |  |  | 
8 | COc1ccc(NC(=O)O[C@@H]2CCC[C@H]([C@H](N)C(=O)N3CCSC3)C2)cc1 | > 100000 nM | 83 nM | 220 nM | 
9 | N[C@H](C(=O)N1CCCC1)[C@@H]1CC[C@H](NS(=O)(=O)c2ccc(S(N)(=O)=O)cc2)C1 | > 100000 nM | 250 nM | 3100 nM | 
10 | N[C@H](C(=O)N1CCCC1)[C@H]1CC[C@H](NS(=O)(=O)c2ccc(S(N)(=O)=O)cc2)C1 | > 100000 nM | 83 nM | 22 nM | 
11 | N[C@@H](C(=O)N1CCSC1)[C@H]1CC[C@@H](OC(=O)Nc2cccc3ccccc23)C1 | > 100000 nM | 1700 nM | 110 nM | 
12 | N[C@H](C(=O)N1CCCC1)[C@H]1CC[C@H](NS(=O)(=O)c2ccc(C(=O)O)cc2)C1 | > 100000 nM | 72 nM | 12000 nM | 
13 | N[C@H](C(=O)N1CCCC1)[C@@H]1CC[C@H](NC(=O)Nc2cccc3ccccc23)C1 | > 100000 nM | 440 nM | 1300 nM | 
14 | N[C@H](C(=O)N1CCCC1)[C@H]1CCC[C@@H](OC(=O)Nc2ccc(I)cc2)C1 | > 100000 nM | 110 nM | 420 nM | 27000 nM
15 | N[C@H](C(=O)N1CCCC1)[C@H]1CC[C@H](OC(=O)Nc2ccc(I)cc2)C1 | > 100000 nM | 180 nM | 260 nM | 

Other lines, results leading:

Row | IC50 [1] | IC50 [2] | IC50 [3] | IC50 [4] | SMILES
16 | > 100000 nM |  |  |  | O=C(N[C@H](C(=O)N1CCCC1)[C@@H]1CC[C@@H](OC(=O)c2ccc([N+](=O)[O-])cc2)C1)OCc1ccccc1
17 | > 100000 nM |  |  |  | O=C(N[C@H](C(=O)N1CCCC1)[C@@H]1CC[C@H](O)C1)OCc1ccccc1
18 | > 100000 nM |  |  |  | COC1=N[C@H](C(C)C)C(OC)=N[C@H]1[C@H]1CC[C@@H](O)C1
19 | > 100000 nM |  |  |  | COC1=N[C@H](C(C)C)C(OC)=N[C@H]1[C@H]1CCC(=O)C1
20 | > 100000 nM | 220 nM | 110 nM |  | N[C@H](C(=O)N1CCCC1)[C@H]1CC[C@H](NS(=O)(=O)c2ccc(S(=O)(=O)C(F)(F)F)cc2)C1
21 | > 100000 nM |  |  |  | COC(=O)[C@H](NC(=O)OC(C)(C)C)[C@H]1CC[C@@H](O)C1
22 | > 100000 nM |  |  |  | COC1=N[C@H]([C@@H]2CC[C@H](O)C2)C(OC)=N[C@H]1C(C)C
23 | > 100000 nM | 170 nM | 1700 nM | > 100000 nM | N[C@H](C(=O)N1CCCC1)[C@@H]1CC[C@@H](NS(=O)(=O)c2ccc(OC(F)(F)F)cc2)C1
24 | > 100000 nM | 130 nM | 19000 nM | > 100000 nM | CS(=O)(=O)c1ccc(S(=O)(=O)N[C@H]2CC[C@H]([C@H](N)C(=O)N3CCCC3)C2)cc1
25 | > 100000 nM | 46 nM | 2300 nM |  | N[C@H](C(=O)N1CCCC1)[C@@H]1CC[C@@H](NS(=O)(=O)c2ccc(S(N)(=O)=O)cc2)C1
26 | > 100000 nM | 13 nM | 1600 nM | > 100000 nM | CS(=O)(=O)c1ccc(S(=O)(=O)N[C@@H]2CC[C@@H]([C@H](N)C(=O)N3CCCC3)C2)cc1
27 | > 100000 nM |  |  |  | COC1=N[C@@H](C(C)C)C(OC)=NC1
